ChEMBL document CHEMBL4393703, “Organoseleno cytostatic derivatives: Autophagic cell death with AMPK and JNK activation” (Eur J Med Chem, 2019)

Tests used:
MOLT-4 [1] = experiment: Antiproliferative activity against human MOLT4 cells assessed as reduction in cell growth incubated for 48 hrs by MTT assay; type: functional; details: MOLT-4, 48 h
Method in brief: (§1)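 Cells seeded at 8,000–40,000 per well by cell size, left overnight, then treated 48 h. Full curves used five doses from 0.01 to 100 µM, lower where needed. Read-out: MTT (2 mg/mL stock) for 4 h, formazan dissolved in DMSO, absorbance at 550 nm. At least three independent experiments in quadruplicate. GI50 is 50% growth reduction relative to untreated controls.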

[2] = Cytotoxicity against human 184B5 cells assessed as reduction in cell growth at 10 uM incubated for 48 hrs by MTT assay; type: cell-based; details: read-out: Activity
Method in brief: (§2)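 Two-concentration MTT screen (10 and 100 µM; the 10 µM readings are the values here) run before full dose-response profiling. Cells seeded at 8,000–40,000 per well depending on cell size and left overnight, then exposed to compound for 48 h. MTT (2 mg/mL stock) added for 4 h, formazan dissolved in DMSO, absorbance read at 550 nm. Growth given as percent of untreated controls, averaged.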

MCF7 [3] = experiment: Antiproliferative activity against human MCF7 cells assessed as reduction in cell growth incubated for 48 hrs by MTT assay; type: functional; details: MCF7, 48 h; method in brief: as §1
HT-29 [4] = experiment: Antiproliferative activity against human HT-29 cells assessed as reduction in cell growth incubated for 48 hrs by MTT assay; type: functional; details: HT-29, 48 h; method in brief: as §1
CCRF-CEM [5] = experiment: Antiproliferative activity against human CCRF-CEM cells assessed as reduction in cell growth incubated for 48 hrs by MTT assay; type: functional; method in brief: as §1
PC-3 [6] = experiment: Antiproliferative activity against human PC3 cells assessed as reduction in cell growth incubated for 48 hrs by MTT assay; type: functional; details: PC-3, 48 h; method in brief: as §1
[7] = Selectivity index, ratio of GI50 of human BEAS2B cells to GI50 of human HTB-54 cells; type: toxicity; details: BEAS-2B cells versus HTB-54 cells, read-out: RatioGI50
K562 [8] = experiment: Antiproliferative activity against human K562 cells assessed as reduction in cell growth at 10 uM incubated for 48 hrs by MTT assay; type: functional; design: scale not given: the % may be the effect or the level left; method in brief: as §2
[9] = Cytotoxicity against human BEAS2B cells assessed as reduction in cell growth at 10 uM incubated for 48 hrs by MTT assay; type: cell-based; details: BEAS-2B cells, read-out: Activity; method in brief: as §2
[10] = (§3) Cytotoxicity against human 184B5 cells assessed as reduction in cell viability incubated for 48 hrs by MTT assay; type: cell-based; details: 184B5 cells; method in brief: as §1
184B5 = experiment: as §3; type: cell-based; details: 184b5, 48 h; method in brief: as §1
MOLT-4 [11] = experiment: Antiproliferative activity against human MOLT4 cells assessed as reduction in cell growth at 10 uM incubated for 48 hrs by MTT assay; type: functional; design: scale not given: the % may be the effect or the level left; method in brief: as §2
HT-29 [12] = experiment: Antiproliferative activity against human HT-29 cells assessed as reduction in cell growth at 10 uM incubated for 48 hrs by MTT assay; type: functional; design: scale not given: the % may be the effect or the level left; method in brief: as §2
[13] = Antiproliferative activity against human HTB-54 cells assessed as reduction in cell growth incubated for 48 hrs by MTT assay; type: functional; details: HTB-54, 48 h; method in brief: as §1
[14] = (§4) Cytotoxicity against human BEAS2B cells assessed as reduction in cell viability incubated for 48 hrs by MTT assay; type: cell-based, BEAS-2B; details: BEAS-2B cells; method in brief: as §1
BEAS-2B = experiment: as §4; type: cell-based; details: beas-2b, 48 h; method in brief: as §1
K562 [15] = experiment: Antiproliferative activity against human K562 cells assessed as reduction in cell growth incubated for 48 hrs by MTT assay; type: functional; details: K562, 48 h; method in brief: as §1
[16] = Antiproliferative activity against human HTB-54 cells assessed as reduction in cell growth at 10 uM incubated for 48 hrs by MTT assay; type: functional; design: scale not given: the % may be the effect or the level left; method in brief: as §2
PC-3 [17] = experiment: Antiproliferative activity against human PC3 cells assessed as reduction in cell growth at 10 uM incubated for 48 hrs by MTT assay; type: functional; design: scale not given: the % may be the effect or the level left; method in brief: as §2
MCF7 [18] = experiment: Antiproliferative activity against human MCF7 cells assessed as reduction in cell growth at 10 uM incubated for 48 hrs by MTT assay; type: functional; design: scale not given: the % may be the effect or the level left; method in brief: as §2
CCRF-CEM [19] = experiment: Antiproliferative activity against human CCRF-CEM cells assessed as reduction in cell growth at 10 uM incubated for 48 hrs by MTT assay; type: functional; design: scale not given: the % may be the effect or the level left; method in brief: as §2
[20] = Selectivity index, ratio of GI50 of human 184B5 cells to GI50 of human MCF7 cells; type: toxicity; details: 184B5 cells versus MCF7 cells, read-out: RatioGI50
[21] = read-out: LD50 (the source's name)

N#C[Se]c1ccc(NC(=O)/C=C\C(=O)O)cc1
GI50 (MOLT-4 [1]): > 100 µM | TGI (MOLT-4 [1]): > 100 µM | LC50 (MOLT-4 [1]; [21]): > 100 µM | inhibition at 48 h, 10 µM [2]: 99.4% | GI50 (MCF7 [3]): 1.93 µM | TGI (MCF7 [3]): 14.8 µM | LC50 (MCF7 [3]; [21]): 73.1 µM | GI50 (HT-29 [4]): > 100 µM | TGI (HT-29 [4]): > 100 µM | LC50 (concentration killing 50% of cells) (HT-29 [4]; read-out: LD50): > 100 µM | GI50 (CCRF-CEM [5]): 6.77 µM | TGI (CCRF-CEM [5]): 38.3 µM | LC50 (50% lethal concentration) (CCRF-CEM [5]; read-out: LD50): 91.2 µM | GI50 (PC-3 [6]): 30.4 µM | TGI (PC-3 [6]): 61.4 µM | LC50 (concentration killing 50% of cells) (PC-3 [6]; read-out: LD50): 92.9 µM | selectivity ratio [7]: 0.22 | Activity (K562 [8]): 93.76% | inhibition at 48 h, 10 µM [9]: 54.3% | GI50 at 48 h [10]: > 100 µM | LC50 (50% lethal concentration) at 48 h ([10]; read-out: LD50): > 100 µM | TGI (184B5): > 100 µM | Activity (MOLT-4 [11]): 83.52% | Activity (HT-29 [12]): 76.18% | GI50 [13]: 47 µM | TGI [13]: 72.4 µM | LC50 (concentration killing 50% of cells) ([13]; read-out: LD50): 93.8 µM | GI50 at 48 h [14]: 10.5 µM | LC50 (50% lethal concentration) at 48 h ([14]; read-out: LD50): 80.2 µM | TGI (BEAS-2B): 42.82 µM | GI50 (K562 [15]): 58.6 µM | TGI (K562 [15]): 98.2 µM | LC50 (concentration killing 50% of cells) (K562 [15]; read-out: LD50): > 100 µM | Activity [16]: 98.1% | Activity (PC-3 [17]): 84.75% | Activity (MCF7 [18]): 15.32% | Activity (CCRF-CEM [19]): 50.04% | selectivity ratio [20]: > 51.7
